Published values from different studies.
Each line is one published result; the experiments were not run side by side.

SMILES | test system | conditions | measurement | result
CC(C)n1cc(C#N)c2cc(-n3cc(C(=O)O)cn3)ccc21 | human, plasma | oral, 10 mg, single dose, fasted, healthy volunteers | Cmax | 313 ng/mL
CO[C@H]1CC[C@H](N2C(=O)CNc3ncc(-c4ccc(C(C)(C)O)nc4)nc32)CC1 | human, plasma | oral, 15 mg, multiple doses, patients | Cmax | 92 ng/mL
Cn1cc(-c2ccc(S(=O)(=O)[C@@H]3C[C@@H](C(=O)NC4(C#N)CC4)N(C(=O)C4(C(F)(F)F)CC4)C3)c(C(F)(F)F)c2)cn1 | human, plasma | oral, 600 mg, single dose, fasted, healthy volunteers | Cmax | 1300 ng/mL
CC(C)(C)c1ccc(O)c(CN(Cc2cc(C(C)(C)C)ccc2O)C2CCC(NC(N)=O)CC2)c1 (stereo not shown) | male C57BL/6 mouse, brain | intraperitoneal, 5 mg/kg, single dose | Tmax | 30 min
CN1CCC[C@H](CN2c3ccccc3Sc3ccccc32)C1.Cl | mouse, plasma | intraperitoneal, 32 mg/kg, single dose | Tmax | 60 min
CS(=O)(=O)CCNCc1ccc(-c2ccc3ncnc(Nc4ccc(OCc5cccc(F)c5)c(Cl)c4)c3c2)o1 | nude mouse, plasma | oral, 100 mg/kg, single dose | Tmax | 120 min
COc1cc(C(=O)NC2CCN(C)CC2)c(F)cc1Nc1ncc(C(F)(F)F)c(Oc2cccc3c2C(=O)N(C)C3)n1 | human, plasma | oral, 300 mg, single dose, patients | Cmax | 4.54 µM
CCc1nc2c(C)cc(N3CCN(CC(=O)N4CC(O)C4)CC3)cn2c1N(C)c1nc(-c2ccc(F)cc2)c(C#N)s1 | human, plasma | oral, 1500 mg, single dose, fed, healthy volunteers | Cmax | 19000 ng/mL
CN1CCC(c2ccccc2CC(C)(C)Nc2nc(N3CCOCC3)nc(-n3c(C(F)F)nc4ccccc43)n2)CC1 | cynomolgus monkey, plasma | intravenous, 2 mg/kg, single dose | Vd | 8 L/kg
CC(C)(O)c1cn(-c2ccc(-c3cccc(S(C)(=O)=O)c3)cc2)c(C(C)(C)c2ccccc2Cl)n1 | male cynomolgus monkey, plasma | oral, 3 mg/kg, single dose | bioavailability | 73%
CCc1ccc(Cc2cc([C@@H]3O[C@H](CO)[C@@H](O)[C@H](O)[C@H]3O)cc3c2CCC3)cc1 | male C57BL/6 mouse, plasma | oral, 0.3 mg/kg | Tmax | 30 min
CC(C)(O)c1cn(-c2ccc(-c3cc(F)c(CO)c(S(C)(=O)=O)c3)cc2F)c(C(C)(C)c2c(Cl)cccc2Cl)n1 | male cynomolgus monkey, plasma | oral, 3 mg/kg, single dose | bioavailability | 42%
C=CC(=O)N1CC2CC(n3nc(-c4ccc(C(=O)Nc5ccccn5)cc4)c4c(N)ncnc43)CC2C1 (stereo not shown) | SCID mouse, plasma | oral, 1 mg/kg | Tmax | 15 min
